Assay results reported in ChEMBL document CHEMBL5032493, “Synthesis and Evaluation of PPARδ Agonists That Promote Osteogenesis in a Human Mesenchymal Stem Cell Culture and in a Mouse Model of Human Osteoporosis” (J Med Chem, 2021).
Activity calls are given as the source filed them. The rule behind the calls is not given here.

What was measured:
Mesenchymal stem cells [1] = experiment: Induction of adipogenesis differentiation in human Mesenchymal stem cells at 1 uM incubated for 21 days by […] staining-based microscopic analysis; format: functional, cell-based; conditions: time 21.0 day
Mesenchymal stem cells [2] = experiment: Induction of osteogenesis differentiation in human Mesenchymal stem cells at 10 uM incubated for 21 days by Alizarin Red S staining-based microscopic analysis; format: functional, cell-based; conditions: time 21.0 day
Mesenchymal stem cells [3] = experiment: Induction of osteogenesis differentiation in human Mesenchymal stem cells at 20 uM incubated for 21 days by Alizarin Red S staining-based microscopic analysis; format: functional, cell-based; conditions: time 21.0 day
Mesenchymal stem cells [4] = experiment: Induction of adipogenesis differentiation in human Mesenchymal stem cells at 10 uM incubated for 21 days by […] staining-based microscopic analysis; format: functional, cell-based; conditions: time 21.0 day
Mesenchymal stem cells [5] = experiment: Induction of osteogenesis differentiation in human Mesenchymal stem cells at 1 uM incubated for 21 days by Alizarin Red S staining-based microscopic analysis; format: functional, cell-based; conditions: time 21.0 day
Mesenchymal stem cells [6] = experiment: Induction of adipogenesis differentiation in human Mesenchymal stem cells at 20 uM incubated for 21 days by […] staining-based microscopic analysis; format: functional, cell-based; conditions: time 21.0 day
[7] = biological target: T1, Peroxisome proliferator-activated receptor alpha (Homo sapiens) (UniProt Q07869); experiment: Agonist activity at human PPARalpha transfected in COS-7 cells assessed maximum luciferase activity measured after 24 hrs by cell based luciferase transactivation assay relative to gemfibrozil; conditions: filed as agonist
T1 sequence (whole entry): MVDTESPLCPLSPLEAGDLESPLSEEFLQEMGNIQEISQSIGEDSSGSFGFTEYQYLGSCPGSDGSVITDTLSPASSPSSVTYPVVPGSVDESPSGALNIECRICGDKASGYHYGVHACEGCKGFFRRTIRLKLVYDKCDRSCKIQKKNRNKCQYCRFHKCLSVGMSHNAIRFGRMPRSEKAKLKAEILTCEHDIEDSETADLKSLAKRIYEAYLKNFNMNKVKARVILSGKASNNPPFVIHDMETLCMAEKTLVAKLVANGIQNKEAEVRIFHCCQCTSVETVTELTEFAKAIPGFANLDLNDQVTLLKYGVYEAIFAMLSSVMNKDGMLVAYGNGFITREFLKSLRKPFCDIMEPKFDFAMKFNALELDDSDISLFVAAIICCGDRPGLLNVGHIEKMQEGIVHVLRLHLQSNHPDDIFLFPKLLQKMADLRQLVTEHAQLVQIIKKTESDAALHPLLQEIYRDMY
Method in brief: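 Transient transfection of COS-7 cells with human PPARα, PPARγ or PPARδ plus luciferase reporter; constitutive Renilla luciferase also read. […] Three or more independent experiments in triplicate (N ≥ 9).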

[8] = biological target: T2, Peroxisome proliferator-activated receptor alpha (Homo sapiens, UniProt Q07869); experiment: Agonist activity at human PPARalpha transfected in COS-7 cells assessed luciferase activity measured after 24 hrs by cell based luciferase transactivation assay; conditions: read-out: EC50
T2 sequence (Q07869 whole entry): T1 sequence (whole entry)
Method in brief: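 Transient transfection of COS-7 cells with human PPARα, PPARγ or PPARδ plus luciferase reporter; constitutive Renilla luciferase also read. Three or more independent experiments in triplicate (N ≥ 9).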

[9] = biological target: T3, Peroxisome proliferator-activated receptor delta (Homo sapiens, UniProt Q03181); experiment: Agonist activity at human PPARdelta transfected in COS-7 cells assessed luciferase activity measured after 24 hrs by cell based luciferase transactivation assay
T3 sequence (Q03181 whole entry): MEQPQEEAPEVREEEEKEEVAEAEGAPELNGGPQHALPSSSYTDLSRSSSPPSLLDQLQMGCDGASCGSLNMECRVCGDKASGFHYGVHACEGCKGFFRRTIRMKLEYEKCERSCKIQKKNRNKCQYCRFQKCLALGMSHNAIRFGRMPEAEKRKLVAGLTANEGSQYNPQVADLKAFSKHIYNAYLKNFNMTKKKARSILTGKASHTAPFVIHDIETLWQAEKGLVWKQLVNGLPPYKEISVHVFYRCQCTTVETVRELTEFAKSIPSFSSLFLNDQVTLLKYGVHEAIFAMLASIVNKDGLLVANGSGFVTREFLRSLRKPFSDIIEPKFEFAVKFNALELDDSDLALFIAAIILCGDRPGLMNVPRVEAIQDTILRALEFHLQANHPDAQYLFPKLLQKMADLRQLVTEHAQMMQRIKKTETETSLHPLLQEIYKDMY

[10] = biological target: T4, Peroxisome proliferator-activated receptor gamma (Homo sapiens, UniProt P37231); experiment: Agonist activity at human PPARgamma transfected in COS-7 cells assessed luciferase activity measured after 24 hrs by cell based luciferase transactivation assay; conditions: read-out: EC50
T4 sequence (P37231 whole entry): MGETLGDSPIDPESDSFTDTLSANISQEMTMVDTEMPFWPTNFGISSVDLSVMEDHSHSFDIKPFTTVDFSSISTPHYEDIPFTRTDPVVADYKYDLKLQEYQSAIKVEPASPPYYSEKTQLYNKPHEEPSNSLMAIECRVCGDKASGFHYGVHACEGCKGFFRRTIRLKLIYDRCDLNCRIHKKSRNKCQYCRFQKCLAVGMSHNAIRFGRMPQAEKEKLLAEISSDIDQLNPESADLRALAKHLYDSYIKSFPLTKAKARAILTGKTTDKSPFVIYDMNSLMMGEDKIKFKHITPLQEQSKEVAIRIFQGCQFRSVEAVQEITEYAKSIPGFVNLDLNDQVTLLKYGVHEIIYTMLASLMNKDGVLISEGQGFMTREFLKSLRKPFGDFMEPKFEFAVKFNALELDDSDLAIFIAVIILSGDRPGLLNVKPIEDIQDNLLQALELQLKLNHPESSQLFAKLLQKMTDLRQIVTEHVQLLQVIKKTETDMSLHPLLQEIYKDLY

Compound	Activity (Mesenchymal stem cells [1])	Activity (Mesenchymal stem cells [2])	Activity (Mesenchymal stem cells [3])	Activity (Mesenchymal stem cells [4])	Activity (Mesenchymal stem cells [5])	Activity (Mesenchymal stem cells [6])	Emax [7] [%]	EC50 [8] [µM]	EC50 [9] [µM]	EC50 [10] [µM]
Cc1nn(-c2ccc(C(F)(F)F)cc2)nc1CN(C)c1ccc(/C=C/C(=O)O)cc1	inactive	Active	Active	inactive	Active	inactive				
Cc1nc(-c2ccccc2)sc1COc1ccc(/C=C/C(=O)O)cc1	Active	inactive		Active	inactive					
Cc1sc(-c2ccc(C(F)(F)F)cc2)nc1CN(C)c1ccc(/C=C/C(=O)O)cc1	inactive	Active	inactive	inactive	Active	inactive				
CCCN(Cc1sc(-c2ccc(C(F)(F)F)cc2)nc1C)c1ccc(/C=C/C(=O)O)cc1	inactive	Active	inactive	Active	Active	Active				
Cc1nc(-c2ccc(C(F)(F)F)cc2)sc1CN(c1ccc(/C=C/C(=O)O)cc1)C(C)C	inactive	Active	Active	inactive	Active	inactive				
CCc1cc(N(C)Cc2sc(-c3ccc(C(F)(F)F)cc3)nc2C)ccc1/C=C/C(=O)O	Active	Active	Active	Active	Active	Active				
Cc1nc(-c2ccccc2)sc1CN(C)c1ccc(/C=C/C(=O)O)cc1	inactive	inactive	inactive	Active	Active	Active				
Cc1nc(-c2cccc(C(F)(F)F)c2)sc1CSc1ccc(/C=C/C(=O)O)cc1	inactive	inactive	inactive	Active	Active	Active				
CCN(Cc1sc(-c2ccc(C(F)(F)F)cc2)nc1C)c1ccc(/C=C/C(=O)O)cc1	Active	Active	Active	Active	Active	Active				
Cc1nc(-c2ccc(C(F)(F)F)cc2)sc1CNc1ccc(/C=C/C(=O)O)cc1	inactive	Active	Active	Active	Active	Active	377	6.01	1.22	
Cc1ccc(C)c(OCCCC(C)(C)C(=O)O)c1 [GEMFIBROZIL]							110	11.8		
Cc1nc(-c2ccccc2)sc1CNc1ccc(/C=C/C(=O)O)cc1	Active	inactive		Active	Active					
Cc1nc(-c2ccc(C(F)(F)F)cc2)sc1CN(C)c1ccc(/C=C/C(=O)O)c(C(C)C)c1	inactive	Active	Active	inactive	Active	inactive				
COC(=O)/C=C/c1ccc(OCc2sc(-c3cccc(C(F)(F)F)c3)nc2C)cc1	Active				inactive					
Cc1nc(-c2ccc(C(F)(F)F)cc2)sc1CN(Cc1sc(-c2ccc(C(F)(F)F)cc2)nc1C)c1ccc(/C=C/C(=O)O)cc1	inactive	inactive		inactive	Active					
COC(=O)/C=C/c1ccc(OCc2sc(-c3ccc(C(F)(F)F)cc3)nc2C)cc1	Active				inactive					
Cc1nc(-c2cccc(C(F)(F)F)c2)sc1COc1ccc(/C=C/C(=O)O)cc1	Active				Active					
Cc1nc(-c2ccc(C(F)(F)F)cc2)sc1CSc1ccc(/C=C/C(=O)O)cc1	inactive	Active		inactive	Active		338	17.7	0.535	17
Cc1cc(/C=C/C(=O)O)ccc1N(C)Cc1sc(-c2ccc(C(F)(F)F)cc2)nc1C	inactive	Active	Active	inactive	Active	inactive				
Cc1nc(-c2ccc(C(F)(F)F)c(F)c2)sc1CN(C(=O)OC(C)(C)C)c1ccc(/C=C/C(=O)O)cc1	inactive	inactive	inactive	Active	Active	Active				
Cc1nc(-c2ccc(C(F)(F)F)c(F)c2)sc1CN(C)c1ccc(/C=C/C(=O)O)cc1	inactive	inactive	inactive	inactive	Active	Active				
Cc1nc(-c2ccc(C(F)(F)F)c(F)c2)sc1CNc1ccc(/C=C/C(=O)O)cc1	inactive	inactive	inactive	Active	Active	Active				
Cc1nc(-c2cccc(C(F)(F)F)c2)sc1CNc1ccc(/C=C/C(=O)O)cc1	Active	inactive	inactive	Active	inactive	Active				
Cc1nc(-c2cccc(C(F)(F)F)c2)sc1CN(C)c1ccc(/C=C/C(=O)O)cc1	inactive	inactive	inactive	Active	Active	Active				
Cc1nn(-c2ccc(C(F)(F)F)cc2)nc1CNc1ccc(/C=C/C(=O)O)cc1	Active	Active	Active	Active	Active	Active				
Cc1nc(-c2ccccc2)sc1CSc1ccc(/C=C/C(=O)O)cc1	Active	inactive		Active	Active					
CN(CCOc1ccc(CC2SC(=O)NC2=O)cc1)c1ccccn1 (stereo not given)	Active			Active			> 120			
